Assay results as given in ChEMBL document CHEMBL4229458, “Lipid accumulation inhibitory activities of novel isoxazole-based chenodeoxycholic acids: Design, synthesis and preliminary mechanism study” (Bioorg Med Chem Lett, 2018).
Active and inactive are the calls of the source. The calls are words filed in the database; no cut-off is given here.

Experiments:
3T3-L1 [1] = assay: Cytotoxicity against mouse 3T3L1 cells assessed as decrease in cell viability at 10 uM after 48 hrs by MTT assay; format: cell-based; conditions: 3t3-l1, 48 h
How it was run: (§1)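 3T3-L1 preadipocytes given 5, 10, 20 and 40 μM for 48 h, with 1% DMSO as control. Viability measured by MTT. Mean ± SD of two independent experiments.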

3T3-L1 [2] = assay: Cytotoxicity against mouse 3T3L1 cells assessed as decrease in cell viability at 40 uM after 48 hrs by MTT assay; format: cell-based; conditions: 3t3-l1, 48 h; how it was run: as §1
3T3-L1 [3] = assay: Inhibition of lipid accumulation in mouse 3T3L1 cells at 10 uM by oil red o staining-based assay; format: functional
How it was run: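 3T3-L1 preadipocytes differentiated for 6 days into mature adipocytes, then treated at 10 μM. Intracellular lipid stained with Oil Red O and quantified relative to vehicle. Mean ± SD of two independent experiments.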

[4] = molecular target: T1, Bile acid receptor (Homo sapiens) (UniProt Q96RI1); assay: Activation of FXR in human HepG2 cells assessed as upregulation of FXR mRNA expression at 10 uM by RT-PCR method; format: cell-based
T1 sequence (whole entry): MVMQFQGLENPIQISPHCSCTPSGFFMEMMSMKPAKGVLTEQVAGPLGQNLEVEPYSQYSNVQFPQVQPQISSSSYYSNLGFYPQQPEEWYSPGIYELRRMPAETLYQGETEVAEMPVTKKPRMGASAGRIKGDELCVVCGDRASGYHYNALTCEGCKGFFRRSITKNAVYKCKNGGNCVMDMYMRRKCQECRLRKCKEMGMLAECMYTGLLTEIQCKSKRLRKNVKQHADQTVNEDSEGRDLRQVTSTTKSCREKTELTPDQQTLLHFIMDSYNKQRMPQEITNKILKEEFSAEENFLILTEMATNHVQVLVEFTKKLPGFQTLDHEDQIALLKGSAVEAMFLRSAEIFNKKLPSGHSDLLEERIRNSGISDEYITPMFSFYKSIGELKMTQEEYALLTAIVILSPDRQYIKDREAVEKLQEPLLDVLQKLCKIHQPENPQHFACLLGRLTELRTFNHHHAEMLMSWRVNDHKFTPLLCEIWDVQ
How it was run: (§2)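 HepG2 cells treated at 10 μM. mRNA of FXR, SHP and SREBP-1c quantified by real-time PCR against vehicle (0.1% DMSO). Mean ± SEM, n = 3.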

HepG2 = assay: Cytotoxicity against human HepG2 cells assessed as decrease in cell viability at 5 to 80 uM after 48 hrs by MTT assay; format: cell-based; conditions: hepg2, 48 h
How it was run: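 HepG2 cells exposed to 5, 10, 20, 40 and 80 μM for 48 h. Viability read by MTT.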

[5] = molecular target: T1, Bile acid receptor (Homo sapiens); assay: Activation of FXR in human HepG2 cells assessed as upregulation of SHP mRNA expression at 10 uM by RT-PCR method; format: cell-based; how it was run: as §2
[6] = molecular target: T1, Bile acid receptor (Homo sapiens); assay: Activation of FXR in human HepG2 cells assessed as downregulation of SREBP-1c mRNA expression at 10 uM by RT-PCR method; format: cell-based; how it was run: as §2

With CC(=O)Nc1ccc(NC(=O)CC[C@@H](C)[C@H]2CC[C@H]3[C@@H]4[C@H](O)C[C@@H]5C[C@@H](NC(=O)c6c(C)noc6C)CC[C@]5(C)[C@H]4CC[C@]23C)cc1 as the molecule, how does the Activity (3T3-L1 [1]) read?
Its Activity is “Non-Toxic”.

What about the Activity (3T3-L1 [2]) of the same molecule?
Its Activity is “Toxic”.

What about the inhibition (3T3-L1 [3]) of the same molecule?
Its inhibition is “Active”.

With Cc1noc(C)c1C(=O)N[C@H]1CC[C@@]2(C)[C@@H](C1)C[C@@H](O)[C@@H]1[C@@H]2CC[C@]2(C)[C@@H]([C@H](C)CCC(=O)Nc3cccc(Cl)c3)CC[C@@H]12 as the molecule, how does the Activity (3T3-L1 [1]) read?
Its Activity is “Non-Toxic”.

What about the Activity (3T3-L1 [2]) of the same molecule?
Its Activity is “Non-Toxic”.

And the inhibition (3T3-L1 [3])?
Its inhibition is “Active”.

Which Activity (3T3-L1 [1]) does the source give for Cc1noc(C)c1C(=O)N[C@H]1CC[C@@]2(C)[C@@H](C1)C[C@@H](O)[C@@H]1[C@@H]2CC[C@]2(C)[C@@H]([C@H](C)CCC(=O)O)CC[C@@H]12 here?
Its Activity is “Non-Toxic”.

What about the Activity (3T3-L1 [2]) of the same molecule?
Its Activity is “Non-Toxic”.

What about the inhibition (3T3-L1 [3]) of the same molecule?
Its inhibition is “Active”.

Which Activity (3T3-L1 [1]) does the source give for Cc1noc(C)c1C(=O)N[C@H]1CC[C@@]2(C)[C@@H](C1)C[C@@H](O)[C@@H]1[C@@H]2CC[C@]2(C)[C@@H]([C@H](C)CCC(=O)Nc3ccc(F)cc3)CC[C@@H]12 here?
The Activity was “Non-Toxic”.

And the Activity (3T3-L1 [2])?
The Activity was “Non-Toxic”.

What about the inhibition (3T3-L1 [3]) of the same molecule?
Its inhibition is “Active”.

How did the Activity (3T3-L1 [1]) turn out when CCNC(=O)CC[C@@H](C)[C@H]1CC[C@H]2[C@@H]3[C@H](O)C[C@@H]4C[C@@H](NC(=O)c5c(C)noc5C)CC[C@]4(C)[C@H]3CC[C@]12C was run?
Its Activity is “Non-Toxic”.

And the Activity (3T3-L1 [2])?
Its Activity is “Non-Toxic”.

What about the inhibition (3T3-L1 [3]) of the same molecule?
The inhibition was “Active”.

Which results are given for Cc1noc(C)c1C(=O)N[C@H]1CC[C@@]2(C)[C@@H](C1)C[C@@H](O)[C@@H]1[C@@H]2CC[C@]2(C)[C@@H]([C@H](C)CCC(=O)Nc3ccc(Cl)cc3)CC[C@@H]12?
Activity (3T3-L1 [1]): Non-Toxic; Activity (3T3-L1 [2]): Non-Toxic; inhibition (3T3-L1 [3]): Active

Which results are given for COC(=O)CC[C@@H](C)[C@H]1CC[C@H]2[C@@H]3[C@H](O)C[C@@H]4C[C@@H](NC(=O)c5c(C)noc5C)CC[C@]4(C)[C@H]3CC[C@]12C?
Activity (3T3-L1 [1]): Non-Toxic; Activity (3T3-L1 [2]): Non-Toxic; inhibition (3T3-L1 [3]): Active

How did the inhibition (3T3-L1 [3]) turn out when C[C@H](CCC(=O)O)[C@H]1CC[C@H]2[C@@H]3[C@H](O)C[C@@H]4C[C@H](O)CC[C@]4(C)[C@H]3CC[C@]12C was run?
Its inhibition is “Active”.

What does the source list for Cc1noc(C)c1C(=O)N[C@H]1CC[C@@]2(C)[C@@H](C1)C[C@@H](O)[C@@H]1[C@@H]2CC[C@]2(C)[C@@H]([C@H](C)CCC(N)=O)CC[C@@H]12?
Activity (3T3-L1 [1]): Non-Toxic; Activity (3T3-L1 [2]): Non-Toxic; inhibition (3T3-L1 [3]): Active

How did the Activity (3T3-L1 [1]) turn out when Cc1noc(C)c1C(=O)N[C@H]1CC[C@@]2(C)[C@@H](C1)C[C@@H](O)[C@@H]1[C@@H]2CC[C@]2(C)[C@@H]([C@H](C)CCC(=O)NCC(=O)O)CC[C@@H]12 was run?
Its Activity is “Non-Toxic”.

What about the Activity (3T3-L1 [2]) of the same molecule?
Its Activity is “Non-Toxic”.

And the inhibition (3T3-L1 [3])?
The inhibition was “Active”.

What does the source list for CNC(=O)CC[C@@H](C)[C@H]1CC[C@H]2[C@@H]3[C@H](O)C[C@@H]4C[C@@H](NC(=O)c5c(C)noc5C)CC[C@]4(C)[C@H]3CC[C@]12C?
Activity [4]: Active; Activity (3T3-L1 [1]): Non-Toxic; Activity (3T3-L1 [2]): Non-Toxic; Activity (HepG2): Non-Toxic; inhibition at 10 µM (3T3-L1 [3]): 30.5%; Activity [5]: Active; Activity [6]: Active

How did the Activity [4] turn out when CC(C)c1onc(-c2c(Cl)cccc2Cl)c1COc1ccc(/C=C/c2cccc(C(=O)O)c2)c(Cl)c1 was run?
Its Activity is “Active”.

What about the Activity (HepG2) of the same molecule?
Its Activity is “Non-Toxic”.

What about the Activity [5] of the same molecule?
The Activity was “Active”.

And the Activity [6]?
The Activity was “Active”.
